Experimental data pooled from the literature.
Each line is one published result; the experiments were not run side by side. ≈ marks a conversion by molar mass, not a printed value.

N.N.[Cl][Pt][Cl] has an IC50 of 3 µM (HCC827; cell growth or viability, MTT; 72 h).
For O=C1CCc2ccc(O)c(c2)Oc2ccc(cc2)/C=C\CO1, the IC50 was over 40 µM (tubulin polymerisation, inhibitor).
With CCCCCCCC(=O)NP(=O)(O)O the MIC was over 200 µg/mL (Bacillus subtilis; microbial growth; ATCC23857).
The MIC of CN[C@@H]1[C@H](O)[C@H](NC)[C@H]2O[C@@]3(O)C(=O)C[C@@H](C)O[C@H]3O[C@@H]2[C@H]1O is reported as 50 µg/mL (≈ 150 µM) (Proteus vulgaris; microbial growth, broth dilution; ATCC33420).
CN1C[C@H](C(=O)N[C@]2(C)O[C@@]3(O)[C@@H]4CCCN4C(=O)[C@H](Cc4ccccc4)N3C2=O)C=C2c3cccc4[nH]cc(c34)C[C@H]21 has an EC50 of 57 µM (WI-38; cell growth or viability, MTT; 72 h).
With O=C(CCCCCCCCCCOc1ccccc1)NP(=O)(O)O the MIC was over 200 µg/mL (Bacillus subtilis; microbial growth; ATCC23857).
The IC50 of O=C1CCc2ccc(O)c(c2)Oc2ccc(cc2)[C@H]2O[C@@H]2CO1 is reported as over 40 µM (tubulin polymerisation, inhibitor).
OC(Cn1cncn1)(Cn1cncn1)c1ccc(F)cc1F has an MIC of 3.12 µg/mL (≈ 10.2 µM) (Cryptococcus neoformans; microbial growth, broth dilution).
The IC50 of Cc1cccc(-n2ncc(Cl)c(Cl)c2=O)c1 is reported as 0.09 µM (HCC827; cell growth or viability, resazurin; 96 h).
With Cc1ncc([N+](=O)[O-])n1CCO the MIC50 was 0.5 µg/mL (≈ 2.92 µM) (Clostridium perfringens; microbial growth).
The IC50 of Cc1cc(N(CCO)CCO)ccc1C=O is reported as over 10 µg/mL (CAKI-1; cell growth or viability).
With COc1ccc(/C=C\c2cc(OC)c(OC)c(OC)c2)cc1 the IC50 was 1.1 µM (tubulin polymerisation, inhibitor, absorbance).
The MIC50 of O=[N+]([O-])c1ccc(C2=[N+]([O-])c3ccccc3N3CCN=C23)cc1 is reported as at most 0.06 µg/mL (Clostridium perfringens; microbial growth).
